In ChEMBL document CHEMBL4325897, “Discovery, synthesis of novel fusidic acid derivatives possessed amino-terminal groups at the 3-hydroxyl position with anticancer activity” (Eur J Med Chem, 2019):
Converted amounts (≈) assume the structure as drawn.

How the values were obtained:
U-87 MG [1] = assay: Cytotoxicity against human U87 cells assessed as cell viability at 1.5 uM after 72 hrs by MTT assay relative to control; type: functional, U-87MG ATCC; conditions: read-out: Activity
In short: (§1)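 Cells grown in DMEM with 10% heat-inactivated FCS and penicillin/streptomycin at 37 °C, 5% CO2, and used in log phase. Seeded in 96-well plates and exposed to compounds at 5 μM and 1.5 μM for 72 h. MTT added, formazan dissolved in DMSO, OD read at 570 nm, and survival rate calculated. Average of at least three independent experiments.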

HeLa [2] = assay: Cytotoxicity against human HeLa cells assessed as cell viability at 1.5 uM after 72 hrs by MTT assay relative to control; type: functional; conditions: read-out: Activity; in short: as §1
MKN-45 [3] = assay: Cytotoxicity against human MKN45 cells assessed as cell viability at 5 uM after 72 hrs by MTT assay relative to control; type: functional; conditions: MKN-45, 72 h, read-out: Activity; in short: as §1
[4] = Cytotoxicity against human KBV cells assessed as cell viability at 1.5 uM after 72 hrs by MTT assay relative to control; type: functional; conditions: read-out: Activity; in short: as §1
MKN-45 [5] = assay: Cytotoxicity against human MKN45 cells assessed as cell viability at 1.5 uM after 72 hrs by MTT assay relative to control; type: functional; conditions: MKN-45, 72 h, read-out: Activity; in short: as §1
[6] = Cytotoxicity against human KBV cells assessed as cell viability at 5 uM after 72 hrs by MTT assay relative to control; type: functional; conditions: read-out: Activity; in short: as §1
HeLa [7] = assay: Cytotoxicity against human HeLa cells assessed as cell viability at 5 uM after 72 hrs by MTT assay relative to control; type: functional; conditions: read-out: Activity; in short: as §1
U-87 MG [8] = assay: Cytotoxicity against human U87 cells assessed as cell viability at 5 uM after 72 hrs by MTT assay relative to control; type: functional, U-87MG ATCC; conditions: read-out: Activity; in short: as §1
[9] = Cytotoxicity against HEK293 cells assessed as reduction in cell viability after 72 hrs by MTT assay; type: cell-based; conditions: human
Staphylococcus aureus = assay: Antibacterial activity against Staphylococcus aureus; type: functional

Structure (SMILES)	viability at 1.5 µM (U-87 MG [1]) [%]	viability at 1.5 µM (HeLa [2]) [%]	viability at 5 µM (MKN-45 [3]) [%]	viability at 1.5 µM [4] [%]	viability at 1.5 µM (MKN-45 [5]) [%]	viability at 5 µM [6] [%]	viability at 5 µM (HeLa [7]) [%]	viability at 5 µM (U-87 MG [8]) [%]	CC50 at 72 h [9] [µg/mL]	MIC (Staphylococcus aureus) [µg/mL]
CC(=O)O[C@H]1C[C@@]2(C)[C@@H](C[C@@H](O)[C@H]3[C@@]4(C)CC[C@@H](OC(=O)c5ccccc5C(=O)N5CCOCC5)[C@@H](C)[C@@H]4CC[C@@]32C)/C1=C(\CCC=C(C)C)C(=O)OCc1ccccc1	86	76	92	81	104	66	60	77	–	–
CC(=O)O[C@H]1C[C@@]2(C)[C@@H](C[C@@H](O)[C@H]3[C@@]4(C)CC[C@@H](OC(=O)CCC(=O)n5cccn5)[C@@H](C)[C@@H]4CC[C@@]32C)/C1=C(\CCC=C(C)C)C(=O)OCc1ccccc1	87	75	83	77	88	80	71	83	–	–
CC(=O)O[C@H]1C[C@@]2(C)[C@@H](C[C@@H](O)[C@H]3[C@@]4(C)CC[C@@H](OC(=O)c5ccccc5C(=O)n5ccnc5)[C@@H](C)[C@@H]4CC[C@@]32C)/C1=C(\CCC=C(C)C)C(=O)OCc1ccccc1	85	84	92	81	103	69	63	77	–	–
CC(=O)O[C@H]1C[C@@]2(C)[C@@H](C[C@@H](O)[C@H]3[C@@]4(C)CC[C@@H](OC(=O)CN)[C@@H](C)[C@@H]4CC[C@@]32C)/C1=C(\CCC=C(C)C)C(=O)OCc1ccccc1	94	100	93	97	95	28	96	41	10.8 (≈ 16.3 µM)	> 32
CC(=O)O[C@H]1C[C@@]2(C)[C@@H](C[C@@H](O)[C@H]3[C@@]4(C)CC[C@@H](OC(=O)c5ccccc5C(=O)O)[C@@H](C)[C@@H]4CC[C@@]32C)/C1=C(\CCC=C(C)C)C(=O)OCc1ccccc1	81	89	76	78	78	81	68	85	20.6 (≈ 27.3 µM)	32 (≈ 42.4 µM)
CC(=O)O[C@H]1C[C@@]2(C)[C@@H](C[C@@H](O)[C@H]3[C@@]4(C)CC[C@@H](OC(=O)CCCCCCCCCCN)[C@@H](C)[C@@H]4CC[C@@]32C)/C1=C(\CCC=C(C)C)C(=O)OCc1ccccc1	49	100	5	93	96	9	19	10	–	–
CC(=O)O[C@H]1C[C@@]2(C)[C@@H](C[C@@H](O)[C@H]3[C@@]4(C)CC[C@@H](OC(=O)c5nccnc5C(=O)O)[C@@H](C)[C@@H]4CC[C@@]32C)/C1=C(\CCC=C(C)C)C(=O)OCc1ccccc1	88	76	87	86	95	108	69	90	–	–
CC(=O)O[C@H]1C[C@@]2(C)[C@@H](C[C@@H](O)[C@H]3[C@@]4(C)CC[C@@H](OC(=O)CCCCCCCN)[C@@H](C)[C@@H]4CC[C@@]32C)/C1=C(\CCC=C(C)C)C(=O)OCc1ccccc1	116	99	4	83	16	11	19	10	–	–
CC(=O)O[C@H]1C[C@@]2(C)[C@@H](C[C@@H](O)[C@H]3[C@@]4(C)CC[C@@H](OC(=O)c5ccccc5C(=O)N5CCN(C)CC5)[C@@H](C)[C@@H]4CC[C@@]32C)/C1=C(\CCC=C(C)C)C(=O)OCc1ccccc1	86	83	99	89	104	75	73	77	–	–
CC(=O)O[C@H]1C[C@@]2(C)[C@@H](C[C@@H](O)[C@H]3[C@@]4(C)CC[C@@H](OC(=O)CCC(=O)N5CCN(C)CC5)[C@@H](C)[C@@H]4CC[C@@]32C)/C1=C(\CCC=C(C)C)C(=O)OCc1ccccc1	87	70	75	82	81	71	47	88	–	–
CC(=O)O[C@H]1C[C@@]2(C)[C@@H](C[C@@H](O)[C@H]3[C@@]4(C)CC[C@@H](OC(=O)C(C)N)[C@@H](C)[C@@H]4CC[C@@]32C)/C1=C(\CCC=C(C)C)C(=O)OCc1ccccc1 (stereo not given in full)	95	102	91	95	96	15	23	33	–	–
CC(=O)O[C@H]1C[C@@]2(C)[C@@H](C[C@@H](O)[C@H]3[C@@]4(C)CC[C@@H](OC(=O)c5ccccc5C(=O)n5cccn5)[C@@H](C)[C@@H]4CC[C@@]32C)/C1=C(\CCC=C(C)C)C(=O)OCc1ccccc1	90	90	96	85	101	79	82	87	–	–
CC(=O)O[C@H]1C[C@@]2(C)[C@@H](C[C@@H](O)[C@H]3[C@@]4(C)CC[C@@H](OC(=O)[C@@H](N)CCCCN)[C@@H](C)[C@@H]4CC[C@@]32C)/C1=C(\CCC=C(C)C)C(=O)OCc1ccccc1	105	101	8	99	91	18	8	9	–	–
CC(=O)O[C@H]1C[C@@]2(C)[C@@H](C[C@@H](O)[C@H]3[C@@]4(C)CC[C@@H](OC(=O)CCC(=O)O)[C@@H](C)[C@@H]4CC[C@@]32C)/C1=C(\CCC=C(C)C)C(=O)OCc1ccccc1	86	83	76	72	74	66	69	84	–	–
CC(=O)O[C@H]1C[C@@]2(C)[C@@H](C[C@@H](O)[C@H]3[C@@]4(C)CC[C@@H](OC(=O)C(N)CC(C)C)[C@@H](C)[C@@H]4CC[C@@]32C)/C1=C(\CCC=C(C)C)C(=O)OCc1ccccc1 (stereo not given in full)	106	99	92	96	95	83	22	111	–	–
CC(=O)O[C@H]1C[C@@]2(C)[C@@H](C[C@@H](O)[C@H]3[C@@]4(C)CC[C@@H](OC(=O)CCC(=O)N5CCOCC5)[C@@H](C)[C@@H]4CC[C@@]32C)/C1=C(\CCC=C(C)C)C(=O)OCc1ccccc1	91	76	78	78	82	66	64	93	–	–
CC(=O)O[C@H]1C[C@@]2(C)[C@@H](C[C@@H](O)[C@H]3[C@@]4(C)CC[C@@H](OC(=O)CCCN)[C@@H](C)[C@@H]4CC[C@@]32C)/C1=C(\CCC=C(C)C)C(=O)OCc1ccccc1	10	101	6	98	90	13	23	9	–	–
